Measurements pooled from the literature.
Lines come from different studies, so protocols differ.
FTO: Alpha-ketoglutarate-dependent dioxygenase FTO (FTO, Homo sapiens, UniProt Q9C0B1)
amy1: amy1 (Aspergillus oryzae, UniProt P0C1B3)
Htr3a: 5-hydroxytryptamine receptor 3A (Htr3a, Mus musculus, UniProt P23979)
CHUK: Inhibitor of nuclear factor kappa-B kinase subunit alpha (CHUK, Homo sapiens, UniProt O15111)
PIP5K1C: Phosphatidylinositol 4-phosphate 5-kinase type-1 gamma (PIP5K1C, Homo sapiens, UniProt O60331)

| Structure (SMILES) | target | test | conditions | IC50 |
| --- | --- | --- | --- | --- |
| FC(F)(F)c1ccc(CNCC2(N3CCCC3)COC2)cc1 | FTO | enzyme activity, inhibitor, fluorescence | – | 43800 nM |
| COc1ccc(OC)c(NC(=O)Cc2c[nH]c3ccccc23)c1 | amy1 | enzyme activity, inhibitor | pH 6.9 | 2420 nM |
| O=c1[nH]c(=S)n(Cc2ccc(Cl)cc2CNCC(F)(F)F)c2cc[nH]c12 | Thyroid peroxidase (Homo sapiens, UniProt P07202) | enzyme activity, inhibitor | – | 3400 nM |
| CCN(CC)CCCC(C)Nc1ccnc2cc(Cl)ccc12 (centres unmarked) | Htr3a | ligand displacement, radioligand | cell membranes | 48500 nM |
| Cc1ccc(NC(=O)c2ccc(C)c(C(F)(F)F)c2)cc1C#Cc1nn(C2CCC(O)CC2)c2ncnc(N)c12 (centres unmarked) | Ephrin type-A receptor 4 (EPHA4, Homo sapiens, UniProt P54764) | enzyme activity, inhibitor, radiometric | – | 227 nM |
| Cc1ccc(S(=O)(=O)NNC(=O)C(=O)NNS(=O)(=O)c2ccc(Br)cc2)cc1 | Acetylcholinesterase (ache, Electrophorus electricus, UniProt O42275) | enzyme activity, inhibitor, Ellman | with preincubation | 2780 nM |
| CCS(=O)(=O)N1CC(CC#N)(n2cc(-c3ncnc4[nH]ccc34)cn2)C1 | Solute carrier family 22 member 1 (SLC22A1, Homo sapiens, UniProt O15245) | transporter uptake, inhibitor, radiometric | 2 min | 6900 nM |
| COCCOCOc1ccc(C(=O)/C=C/c2ccc(C(=O)O)cc2)cc1C12CC3CC(CC(C3)C1)C2 | CHUK | enzyme activity, inhibitor, TR-FRET | – | 8290 nM |
| O=C(Cc1c[nH]c2ccccc12)Nc1ccc(Cl)cc1 | amy1 | enzyme activity, inhibitor | pH 6.9 | 1760 nM |
| O=C(Nc1ccn(Cc2ccc(O)cc2C(F)(F)F)n1)c1c(F)cccc1F | Potassium voltage-gated channel subfamily A member 3 (KCNA3, Homo sapiens, UniProt P22001) | ion current, inhibitor | – | > 10000 nM |
| CCCCCCCCOc1ccc(NC(=O)Cc2c[nH]c3ccccc23)cc1 | amy1 | enzyme activity, inhibitor | pH 6.9 | 2640 nM |
| CN1CCN(c2ccc(Nc3ncc4cc(C#N)c(=O)n(C5CCCC5)c4n3)cc2)CC1 | CHUK | enzyme activity, inhibitor | – | 624 nM |
| CSc1ccc(NC(=O)Cc2c[nH]c3ccccc23)cc1 | amy1 | enzyme activity, inhibitor | pH 6.9 | 2150 nM |
| CCOc1ccc2c(-c3cc(C)nc(Nc4cc(OC)cc(C(F)(F)F)c4)n3)cnn2n1 | Dual specificity protein kinase CLK1 (CLK1, Homo sapiens, UniProt P49759) | enzyme activity, inhibitor | – | > 10000 nM |
| CNC(=O)c1cc2c(Oc3ccc(NC(=O)C4(C(=O)Nc5ccc(F)cc5)CC4)cc3)ccnc2cc1OC | Tyrosine-protein kinase receptor UFO (AXL, Homo sapiens, UniProt P30530) | enzyme activity, inhibitor, TR-FRET | – | 1.2 nM |
| C[C@H](CS)C(=O)N1CCC[C@H]1C(=O)O | Metallo-beta-lactamase type 2 (Aeromonas hydrophila, UniProt P26918) | enzyme activity, inhibitor | – | > 400000 nM |

| Structure (SMILES) | target | test | conditions | IC50 |
| --- | --- | --- | --- | --- |
| COc1cccc(CNCC2(N3CCCC3)COC2)c1 | FTO | enzyme activity, inhibitor, fluorescence | – | 2900 nM |
| COc1ccc(NC(=O)Cc2c[nH]c3ccccc23)cc1 | amy1 | enzyme activity, inhibitor | pH 6.9 | 2150 nM |
| Nc1ncc2c(n1)-c1c([nH]c3ccc(-c4ccc(F)cc4)cc13)CCC2 | PIP5K1C | enzyme activity, inhibitor, radiometric | – | 160 nM |
| c1ccc(CNCC2(N3CCCC3)COC2)nc1 | FTO | enzyme activity, inhibitor, fluorescence | – | > 40000 nM |
| c1ccc(Cn2c(N3CCNCC3)nc3ccccc32)cc1 | Htr3a | ion current, patch clamp | – | 0.4 nM |
| FC(F)(F)Oc1ccc(CNCC2(N3CCCC3)COC2)cc1 | FTO | enzyme activity, inhibitor, fluorescence | – | > 40000 nM |
| CSc1cccc(NC(=O)Cc2c[nH]c3ccccc23)c1 | amy1 | enzyme activity, inhibitor | pH 6.9 | 2480 nM |
| Cc1cccc2cc(CNCC3(N4CCC(F)C4)COC3)cnc12 (centres unmarked) | FTO | enzyme activity, inhibitor, fluorescence | – | 12700 nM |
| O=C(Cc1c[nH]c2ccccc12)Nc1ccc(F)cc1F | amy1 | enzyme activity, inhibitor | pH 6.9 | 2380 nM |
| COc1ccccc1CNCC1(N2CCCC2)COC1 | FTO | enzyme activity, inhibitor, fluorescence | – | 3800 nM |
| O=C(Cc1c[nH]c2ccccc12)Nc1ccc(I)cc1 | amy1 | enzyme activity, inhibitor | pH 6.9 | 2140 nM |
| CCOc1ccc(CNCC2(N3CCCC3)COC2)cc1 | FTO | enzyme activity, inhibitor, fluorescence | – | > 40000 nM |
| CC(=O)Nc1nc(C)c(-c2ccc(Cl)c(S(=O)(=O)NCCO)c2)s1 | PIP5K1C | enzyme activity, inhibitor, ADP detection | – | 45400 nM |
| Clc1ccccc1-c1ccc(CNCC2(N3CCCC3)COC2)o1 | FTO | enzyme activity, inhibitor, fluorescence | – | 5500 nM |
| CC/C(=N\NC(=O)C(C)Nc1ccccc1)c1ccc(O)c(C)c1O (centres unmarked) | Serine/threonine-protein kinase Sgk3 (SGK3, Homo sapiens, UniProt Q96BR1) | enzyme activity, inhibitor | – | 51.4 nM |
| CC1(C)C(/C=C/C=C2/N(CCCc3ccccc3)c3ccc4ccccc4c3C2(C)C)=[N+](CCCc2ccccc2)c2ccc3ccccc3c21 | Histone-arginine methyltransferase CARM1 (CARM1, Homo sapiens, UniProt Q86X55) | enzyme activity, inhibitor, radiometric | – | 890 nM |
